{"source": "ChEMBL document CHEMBL1671747", "about": "“Efficacy and safety of intravenous peramivir for treatment of seasonal influenza virus infection” (Antimicrob Agents Chemother, 2010)", "conditions_in_all_cases": "in vivo", "key": {"Plasma": {"tested_on": "Plasma", "assay": "Plasma concentration in human at 600 mg, iv after 36 to 48 hrs", "type": "ADME, organism-based", "method_in_brief": "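Subjects received a single IV infusion of 300 or 600 mg (mean 5.0 or 10.0 mg/kg; median infusion 0.63 h). Plasma was sampled just before the infusion ended, and on days 2 and 3. Samples were deproteinized and run on C18 LC/MS-MS. Values are medians at end of infusion, 18–24 h and 36–48 h after infusion.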"}, "Homo sapiens [1]": {"tested_on": "Homo sapiens", "assay": "Toxicity in human patient infected with Influenza virus assessed as increase in monocyte at 300 mg, iv", "type": "organism-based", "method_in_brief": "(§1)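 Adults with seasonal influenza received one intravenous infusion of peramivir (300 or 600 mg) or matching placebo; the median infusion lasted 0.63 h. Blood for haematology, including the white-cell differential, was taken at baseline and on days 3 and 14. Tests were run by blinded technicians. Adverse-event incidence in the 298-subject safety population was compared with placebo by Fisher's exact test.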"}, "Homo sapiens [2]": {"tested_on": "Homo sapiens", "assay": "Toxicity in human patient infected with Influenza virus assessed as increase in blood glucose at 300 mg, iv", "type": "organism-based", "method_in_brief": "(§2)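 One IV dose of 300 or 600 mg or placebo was given to adults with influenza. Blood (hematology, biochemistry) and urine (including NAG, β2- and α1-microglobulin, protein) were sampled at baseline, day 3 and day 14 by blinded technicians. Adverse-event incidence versus placebo was compared by Fisher's exact test.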"}, "Homo sapiens [3]": {"tested_on": "Homo sapiens", "assay": "Toxicity in human patient infected with Influenza virus assessed as diarrhea at 300 mg, iv", "type": "organism-based", "method_in_brief": "(§3)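 Adverse events were recorded after one IV dose of 300 or 600 mg or placebo in adults with influenza. Incidence in each peramivir group was compared with placebo by Fisher's exact test.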"}, "Homo sapiens [4]": {"tested_on": "Homo sapiens", "assay": "Toxicity in human patient infected with Influenza virus assessed as increase in lymphocyte at 300 mg, iv", "type": "organism-based", "method_in_brief": "as §2"}, "Homo sapiens [5]": {"tested_on": "Homo sapiens", "assay": "Toxicity in human patient infected with Influenza virus assessed as proteinuria at 300 mg, iv", "type": "organism-based", "method_in_brief": "(§4)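 Subjects received a single intravenous peramivir dose (300 or 600 mg) or placebo, infused over a median of 0.63 h. Urinalysis covered protein, albumin and sediment, among other analytes. Urine was collected at baseline and on days 3 and 14 and tested by blinded technicians. Incidence in the safety population (n = 298 treated) was compared with placebo by Fisher's exact test.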"}, "Homo sapiens [6]": {"tested_on": "Homo sapiens", "assay": "Toxicity in human patient infected with Influenza virus assessed as white blood cells-positive urine at 300 mg, iv", "type": "organism-based", "method_in_brief": "as §4"}, "Homo sapiens [7]": {"tested_on": "Homo sapiens", "assay": "Toxicity in human patient infected with Influenza virus assessed as beta2 microglobulin in urine at 300 mg, iv", "type": "organism-based", "method_in_brief": "as §2"}, "Homo sapiens [8]": {"tested_on": "Homo sapiens", "assay": "Toxicity in human patient infected with Influenza virus assessed as decrease in white blood cell count at 300 mg, iv", "type": "organism-based", "method_in_brief": "as §2"}, "Homo sapiens [9]": {"tested_on": "Homo sapiens", "assay": "Toxicity in human patient infected with Influenza virus assessed as increase in blood bilirubin at 300 mg, iv", "type": "organism-based", "method_in_brief": "as §2"}, "Homo sapiens [10]": {"tested_on": "Homo sapiens", "assay": "Toxicity in human patient infected with Influenza virus assessed as increase in alanine aminotransferase at 300 mg, iv", "type": "organism-based", "method_in_brief": "as §2"}, "Homo sapiens [11]": {"tested_on": "Homo sapiens", "assay": "Toxicity in human patient infected with Influenza virus assessed as increase in aspartate aminotransferase at 300 mg, iv", "type": "organism-based", "method_in_brief": "as §2"}, "Homo sapiens [12]": {"tested_on": "Homo sapiens", "assay": "Toxicity in human patient infected with Influenza virus assessed as increase in alpha1 Microglobulin at 300 mg, iv", "type": "organism-based", "method_in_brief": "as §2"}, "Homo sapiens [13]": {"tested_on": "Homo sapiens", "assay": "Toxicity in human patient infected with Influenza virus assessed as nausea at 300 mg, iv", "type": "organism-based", "method_in_brief": "(§5)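 In this randomized trial, subjects received a single intravenous infusion of peramivir (300 mg or 600 mg) or matching placebo; the median infusion lasted 0.63 h. Subjects were followed at visits on days 1, 2 (optional), 3, 5, 9 and 14. Adverse-event incidences across the 298 treated subjects were compared with placebo using Fisher's exact test.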"}, "Homo sapiens [14]": {"tested_on": "Homo sapiens", "assay": "Toxicity in human patient infected with Influenza virus assessed as increase in blood lactate dehydrogenase at 300 mg, iv", "type": "organism-based", "method_in_brief": "as §2"}, "Homo sapiens [15]": {"tested_on": "Homo sapiens", "assay": "Toxicity in human patient infected with Influenza virus assessed as beta-N-Acetyl-D-glucosaminidase at 300 mg, iv", "type": "organism-based", "method_in_brief": "as §2"}, "Homo sapiens [16]": {"tested_on": "Homo sapiens", "assay": "Toxicity in human patient infected with Influenza virus assessed as urine containing albumine at 300 mg, iv", "type": "organism-based", "method_in_brief": "as §4"}, "Homo sapiens [17]": {"tested_on": "Homo sapiens", "assay": "Toxicity in human patient infected with Influenza virus assessed as decrease in total Protein at 300 mg, iv", "type": "organism-based", "method_in_brief": "as §2"}, "Homo sapiens [18]": {"tested_on": "Homo sapiens", "assay": "Toxicity in human patient infected with Influenza virus assessed as lymphocyte morphology abnormal at 300 mg, iv", "type": "organism-based", "method_in_brief": "as §1"}, "Homo sapiens [19]": {"tested_on": "Homo sapiens", "assay": "Toxicity in human patient infected with Influenza virus assessed as nasopharyngitis at 300 mg, iv", "type": "organism-based", "method_in_brief": "as §5"}, "Homo sapiens [20]": {"tested_on": "Homo sapiens", "assay": "Toxicity in human patient infected with Influenza virus assessed as increase in blood phosphate at 300 mg, iv", "type": "organism-based", "method_in_brief": "as §2"}, "Homo sapiens [21]": {"tested_on": "Homo sapiens", "assay": "Toxicity in human patient infected with Influenza virus assessed as monocyte at 600 mg, iv", "type": "organism-based", "method_in_brief": "as §1"}, "Homo sapiens [22]": {"tested_on": "Homo sapiens", "assay": "Toxicity in human patient infected with Influenza virus assessed as increase in blood glucose at 600 mg, iv", "type": "organism-based", "method_in_brief": "as §2"}, "Homo sapiens [23]": {"tested_on": "Homo sapiens", "assay": "Toxicity in human patient infected with Influenza virus assessed as diarrhea at 600 mg, iv", "type": "organism-based", "method_in_brief": "as §3"}, "Homo sapiens [24]": {"tested_on": "Homo sapiens", "assay": "Toxicity in human patient infected with Influenza virus assessed as increase in lymphocyte at 600 mg, iv", "type": "organism-based", "method_in_brief": "as §2"}, "Homo sapiens [25]": {"tested_on": "Homo sapiens", "assay": "Toxicity in human patient infected with Influenza virus assessed as proteinuria at 600 mg, iv", "type": "organism-based", "method_in_brief": "as §4"}, "Homo sapiens [26]": {"tested_on": "Homo sapiens", "assay": "Toxicity in human patient infected with Influenza virus assessed as white blood cells-positive urine at 600 mg, iv", "type": "organism-based", "method_in_brief": "as §4"}, "Homo sapiens [27]": {"tested_on": "Homo sapiens", "assay": "Toxicity in human patient infected with Influenza virus assessed as beta2 microglobulin in urine at 600 mg, iv", "type": "organism-based", "method_in_brief": "as §2"}, "Homo sapiens [28]": {"tested_on": "Homo sapiens", "assay": "Toxicity in human patient infected with Influenza virus assessed as decrease in white blood cell count at 600 mg, iv", "type": "organism-based", "method_in_brief": "as §2"}, "Homo sapiens [29]": {"tested_on": "Homo sapiens", "assay": "Toxicity in human patient infected with Influenza virus assessed as increase in blood bilirubin at 600 mg, iv", "type": "organism-based", "method_in_brief": "as §2"}, "Homo sapiens [30]": {"tested_on": "Homo sapiens", "assay": "Toxicity in human patient infected with Influenza virus assessed as increase in alanine aminotransferase at 600 mg, iv", "type": "organism-based", "method_in_brief": "as §2"}, "Homo sapiens [31]": {"tested_on": "Homo sapiens", "assay": "Toxicity in human patient infected with Influenza virus assessed as increase in aspartate aminotransferase at 600 mg, iv", "type": "organism-based", "method_in_brief": "as §2"}, "Homo sapiens [32]": {"tested_on": "Homo sapiens", "assay": "Toxicity in human patient infected with Influenza virus assessed as increase in alpha1 microglobulin at 600 mg, iv", "type": "organism-based", "method_in_brief": "as §2"}, "Homo sapiens [33]": {"tested_on": "Homo sapiens", "assay": "Toxicity in human patient infected with Influenza virus assessed as nausea at 600 mg, iv", "type": "organism-based", "method_in_brief": "as §5"}, "Homo sapiens [34]": {"tested_on": "Homo sapiens", "assay": "Toxicity in human patient infected with Influenza virus assessed as increase in blood lactate dehydrogenase at 600 mg, iv", "type": "organism-based", "method_in_brief": "as §2"}}, "data": [{"smiles": "CCC(CC)[C@H](NC(C)=O)[C@@H]1[C@H](O)[C@@H](C(=O)O)C[C@H]1NC(=N)N", "note": "[PERAMIVIR ANHYDROUS]", "values": [{"measurement": "Cp", "setting": "Plasma", "value": 10.7, "unit": "ng/mL"}, {"measurement": "Activity", "setting": "Homo sapiens [1]", "value": "Toxic"}, {"measurement": "Activity", "setting": "Homo sapiens [2]", "value": "Toxic"}, {"measurement": "Activity", "setting": "Homo sapiens [3]", "value": "Toxic"}, {"measurement": "Activity", "setting": "Homo sapiens [4]", "value": "Toxic"}, {"measurement": "Activity", "setting": "Homo sapiens [5]", "value": "Toxic"}, {"measurement": "Activity", "setting": "Homo sapiens [6]", "value": "Toxic"}, {"measurement": "Activity", "setting": "Homo sapiens [7]", "value": "Toxic"}, {"measurement": "Activity", "setting": "Homo sapiens [8]", "value": "Toxic"}, {"measurement": "Activity", "setting": "Homo sapiens [9]", "value": "Toxic"}, {"measurement": "Activity", "setting": "Homo sapiens [10]", "value": "Toxic"}, {"measurement": "Activity", "setting": "Homo sapiens [11]", "value": "Toxic"}, {"measurement": "Activity", "setting": "Homo sapiens [12]", "value": "Toxic"}, {"measurement": "Activity", "setting": "Homo sapiens [13]", "value": "Toxic"}, {"measurement": "Activity", "setting": "Homo sapiens [14]", "value": "Toxic"}, {"measurement": "Activity", "setting": "Homo sapiens [15]", "value": "Toxic"}, {"measurement": "Activity", "setting": "Homo sapiens [16]", "value": "Toxic"}, {"measurement": "Activity", "setting": "Homo sapiens [17]", "value": "Toxic"}, {"measurement": "Activity", "setting": "Homo sapiens [18]", "value": "Toxic"}, {"measurement": "Activity", "setting": "Homo sapiens [19]", "value": "Toxic"}, {"measurement": "Activity", "setting": "Homo sapiens [20]", "value": "Toxic"}, {"measurement": "Activity", "setting": "Homo sapiens [21]", "value": "Toxic"}, {"measurement": "Activity", "setting": "Homo sapiens [22]", "value": "Toxic"}, {"measurement": "Activity", "setting": "Homo sapiens [23]", "value": "Toxic"}, {"measurement": "Activity", "setting": "Homo sapiens [24]", "value": "Toxic"}, {"measurement": "Activity", "setting": "Homo sapiens [25]", "value": "Toxic"}, {"measurement": "Activity", "setting": "Homo sapiens [26]", "value": "Toxic"}, {"measurement": "Activity", "setting": "Homo sapiens [27]", "value": "Toxic"}, {"measurement": "Activity", "setting": "Homo sapiens [28]", "value": "Toxic"}, {"measurement": "Activity", "setting": "Homo sapiens [29]", "value": "Toxic"}, {"measurement": "Activity", "setting": "Homo sapiens [30]", "value": "Toxic"}, {"measurement": "Activity", "setting": "Homo sapiens [31]", "value": "Toxic"}, {"measurement": "Activity", "setting": "Homo sapiens [32]", "value": "Toxic"}, {"measurement": "Activity", "setting": "Homo sapiens [33]", "value": "Toxic"}, {"measurement": "Activity", "setting": "Homo sapiens [34]", "value": "Toxic"}]}]}
